Bioassay records as filed in PubChem BioAssay.
Apaf-1 act: activators of human Apaf-1 apoptosome, primary screen, biochemical, DEVD-Rh110 fluorescence, uHTS | Apaf-1 apoptosome caspase-3 activation; hits give low values | actives 0.31% (n = 330,000) | activity change, negative = activation, % at 20 µM;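 active = activity change at or below -40% at 20 µM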
Target sequence (O14727 whole entry, looked up): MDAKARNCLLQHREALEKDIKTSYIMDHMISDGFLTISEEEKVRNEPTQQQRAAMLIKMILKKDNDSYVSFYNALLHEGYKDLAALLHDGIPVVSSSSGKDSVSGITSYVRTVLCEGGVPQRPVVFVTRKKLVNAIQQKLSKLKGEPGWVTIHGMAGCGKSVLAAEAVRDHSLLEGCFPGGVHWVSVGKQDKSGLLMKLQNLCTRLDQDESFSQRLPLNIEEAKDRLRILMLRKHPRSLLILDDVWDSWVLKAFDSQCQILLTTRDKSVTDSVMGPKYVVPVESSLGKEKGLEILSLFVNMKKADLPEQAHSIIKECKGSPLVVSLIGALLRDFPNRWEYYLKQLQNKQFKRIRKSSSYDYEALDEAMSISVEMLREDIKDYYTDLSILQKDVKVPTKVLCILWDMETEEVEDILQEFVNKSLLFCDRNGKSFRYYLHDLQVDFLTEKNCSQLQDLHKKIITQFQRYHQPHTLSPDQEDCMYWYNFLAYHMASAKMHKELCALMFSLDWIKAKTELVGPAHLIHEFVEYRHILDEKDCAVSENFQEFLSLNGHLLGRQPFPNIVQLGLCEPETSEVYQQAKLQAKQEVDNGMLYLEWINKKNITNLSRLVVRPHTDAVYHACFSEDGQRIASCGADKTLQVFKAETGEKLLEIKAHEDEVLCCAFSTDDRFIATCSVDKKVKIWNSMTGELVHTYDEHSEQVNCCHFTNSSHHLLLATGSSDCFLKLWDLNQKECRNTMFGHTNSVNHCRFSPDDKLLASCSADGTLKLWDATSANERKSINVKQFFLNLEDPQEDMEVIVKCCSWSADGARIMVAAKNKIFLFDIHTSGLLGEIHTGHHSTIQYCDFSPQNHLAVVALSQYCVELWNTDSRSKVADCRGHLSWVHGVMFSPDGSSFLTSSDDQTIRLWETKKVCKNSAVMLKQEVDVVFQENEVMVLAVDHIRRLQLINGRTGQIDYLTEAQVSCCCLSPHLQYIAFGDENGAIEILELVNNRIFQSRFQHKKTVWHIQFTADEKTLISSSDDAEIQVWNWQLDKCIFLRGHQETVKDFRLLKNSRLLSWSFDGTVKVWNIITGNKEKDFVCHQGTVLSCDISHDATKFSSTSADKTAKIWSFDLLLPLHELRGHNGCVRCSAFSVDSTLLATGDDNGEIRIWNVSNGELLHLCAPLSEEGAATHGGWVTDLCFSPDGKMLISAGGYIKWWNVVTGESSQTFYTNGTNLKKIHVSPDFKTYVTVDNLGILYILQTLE
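Schedule: 30 min preincubation, 50 min reaction, room temperature / System: biochemical Apaf-1 apoptosome reconstitution / Medium: 20 mM HEPES pH 7.5 with CHAPS, BSA / Evaluation: Caspase-3 cleavage activity downstream of Apaf-1 activation / Detection: Caspase-3-released Rh110 fluorescence, 540 nm emission, 480 nm excitation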
Rh110 interf act: Rh110 fluorescence interference by putative Apaf-1 activators, confirmation, artefact control for Apaf-1 activator project, biochemical, 20 µM; shares compounds with Apaf-1 act; quenched caspase reaction, Ex480/Em540; fluorescence interference (activity change), % at 20 µM, hits read low; 980 tested, under 10 active; AID 504616, 2011;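 active = mean activity change at or below -40% when tested at 20 µM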
Apaf-1 act conf2: Apaf-1 activators, single-dose retest, confirmation, biochemical, fluorescence, DEVD-Rh110, 20 µM; activity change, negative = activation, % at 20 µM; actives 5% (n = 980); shares compounds with Apaf-1 act; reconstituted apoptosome caspase-3 activity; hits give low values;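 active = mean activity change at or below -40%, meaning activation of 40% or more, at 20 µM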
* hit, by the source's call. Only a sample is shown.

SMILES	Apaf-1 act	others
COc1cc2c(cc1OC)-c1c3c(cc4c1[C@@H](C2)N(C)CC4)OCO3	97.5
O=C1NC(=O)N(c2ccc(Cl)cc2)C(=O)/C1=C/c1coc2ccc(O)cc2c1=O	-40.9*	Rh110 interf act=0.0;Apaf-1 act conf2=17.4
Brc1ccc(Oc2ccc(Br)cc2Br)c(Br)c1	-139.5*	Rh110 interf act=12.0;Apaf-1 act conf2=6.8
N#Cc1ccc(/C=C/C(=O)O)cc1	-498.8*	Rh110 interf act=9.3;Apaf-1 act conf2=8.8
NC(Cc1cc(O)c(O)cc1O)C(=O)O (configuration not stated)	84.1
Cc1ccc(-c2ccc(=O)n(CCC(=O)N3CCC4(CC3)OCCO4)n2)cc1	-49.2*	Rh110 interf act=2.3;Apaf-1 act conf2=11.1
NS(=O)(=O)c1ccc(N=Nc2c(O)[nH]c(=S)[nH]c2=O)cc1	-137.8*	Rh110 interf act=3.8;Apaf-1 act conf2=4.1
ClC1C(Cl)C(Cl)C(Cl)C(Cl)C1Cl (configuration not stated)	-1.7
COc1cc(C(c2c(C)[nH]n(-c3ccccc3)c2=O)c2c(C)[nH]n(-c3ccccc3)c2=O)cc(OC)c1OC	91.8
CCCCCCCCCCCCCCCC[N+](C)(C)C	84.9
O=[N+]([O-])c1ccc(NCCCN2CCOCC2)c2ncccc12	40.4
COc1ccc(Cn2c(N)c(C(=O)NCc3ccco3)c3nc4ccccc4nc32)cc1	66.9
COC(=O)C1=C(c2cccc(OCc3ccccc3)c2)C[C@@H]2CC[C@H]1N2C(=O)NC1CCN(Cc2ccccc2)CC1	47.6
c1ccc(CCCN2CCN(CCOC(c3ccccc3)c3ccccc3)CC2)cc1	50.7
COc1cc2c3c(c1OC)Oc1ccc(cc1)C[C@H]1c4c(cc(OC)c(OC)c4Oc4ccc(cc4)C[C@@H]3N(C)CC2)CCN1C	45.0
CC(NC(C)(C)C)C(=O)c1cccc(Cl)c1 (configuration not stated)	-8.4
COC(=O)C1=C(c2ccc(F)cc2OCc2ccccc2)C[C@@H]2CC[C@H]1N2C(=O)NC1CCN(Cc2ccccc2)CC1	53.1
C=CCN1CC[C@]23c4c5ccc(O)c4O[C@H]2C(=O)CC[C@@]3(O)[C@H]1C5	14.8
COc1cc2c(cc1O)[C@@H]1Cc3ccc(OC)c(O)c3CN1CC2	93.0
COC(=O)C1=C(c2ccc(OCc3ccccc3)cc2)C[C@@H]2CC[C@H]1N2C(=O)NC1CCN(Cc2ccccc2)CC1	57.7
O=C1N(CN2CCOCC2)c2ccccc2C1(O)c1c[nH]c2ccccc12 (configuration not stated)	-79.7*	Rh110 interf act=9.0;Apaf-1 act conf2=9.3
Cc1ccc(-n2c(C)nc3ccccc3c2=O)c(C)c1	-76.5*	Rh110 interf act=8.5;Apaf-1 act conf2=9.0
CN(C)[C@@H]1C(=O)C(C(N)=O)=C(O)[C@@]2(O)C(=O)C3=C(O)c4c(O)cccc4[C@@](C)(O)C3[C@H](O)C12 (some centres not stated)	-1.5
COCCCn1c(N)c(C(=O)OC(C)COC)c2nc3ccccc3nc21 (configuration not stated)	74.3
COC(=O)C(Cc1ccc(N(CCCl)CCCl)cc1)N=Cc1ccccc1O (configuration not stated)	-62.9*
SMILES	Apaf-1 act	others
O=[N+]([O-])c1ccc(NCc2ccc(Cl)cc2)c2ccncc12	78.7
Cn1c(=O)[nH]c2nncnc2c1=O	68.1
COc1ccc2c(c1)NP(=S)(Oc1ccccc1)N2 (configuration not stated)	50.1
Nc1c(C(=O)NCc2ccco2)c2nc3ccccc3nc2n1CCN1CCOCC1	44.2
NCCc1ccc(OCc2ccccc2)c(OCc2ccccc2)c1	46.5
CC(C)CCn1c(N)c(C(=O)OCC2CCCO2)c2nc3ccccc3nc21 (configuration not stated)	41.3
COCCCn1c(N)c(C(=O)Nc2ccccc2)c2nc3ccccc3nc21	51.4
CCCCn1c(N)c(C(=O)NCc2cccs2)c2nc3ccccc3nc21	85.0
CC(C)[C@H]1C(=O)N2CCC[C@H]2[C@]2(O)O[C@](NC(=O)[C@@H]3C=C4c5cccc6[nH]cc(c56)C[C@H]4N(C)C3)(C(C)C)C(=O)N12	94.8
CN[C@H]1C[C@H]2O[C@@](C)([C@H]1OC)n1c3ccccc3c3c4c(c5c6ccccc6n2c5c31)C(=O)NC4	50.8
COc1cc2c(cc1OC)-c1c(OC)c(OC)cc3c1C(C2)N(C)CC3 (configuration not stated)	95.1
c1ccc2c(c1)CSc1ccccc1C2C1=NCCN1 (configuration not stated)	-228.3*	Rh110 interf act=12.2;Apaf-1 act conf2=11.9
CCn1nc(/C=C/c2ccccc2)nc2c(=O)n(C)c(=O)nc1-2	98.8
CCC(COC(=O)c1cc(OC)c(OC)c(OC)c1)(c1ccccc1)N(C)C (configuration not stated)	12.3
Nc1cc2nc3ccccc3nc2cc1N	62.4
Nc1c(C(=O)OCc2ccccc2)c2nc3ccccc3nc2n1Cc1cccs1	86.0
CN1CCc2cc3c(c4c2C1Cc1ccccc1-4)OCO3 (configuration not stated)	90.9
CCCCn1c(NC(=O)c2ccc(Br)o2)c(C(=O)OCC)c2nc3ccccc3nc21	79.1
CCCCCn1c(N)c(C(=O)NCc2cccs2)c2nc3ccccc3nc21	69.8
CC(C)CC(N(C)C)C1(c2ccc(Cl)cc2)CCC1 (configuration not stated)	5.1
C=CCN1C(=O)NC(=O)C(Cc2ccc(OC)c(OC)c2)C1=O (configuration not stated)	-549.5*	Rh110 interf act=5.6;Apaf-1 act conf2=15.0
CCCCn1c(NC(=O)c2ccco2)c(C(=O)OCC)c2nc3ccccc3nc21	82.6
COC(=O)C1=C(c2ccc(Cl)c(C(F)(F)F)c2)C[C@@H]2CC[C@H]1N2C(=O)NCCOc1ccc(OC)cc1	40.0
CCC(C)NC(=O)c1c(N)n(CC2CCCO2)c2nc3ccccc3nc12 (configuration not stated)	94.5
CCCCCCn1c(N)c(C(=O)NCCN2CCOCC2)c2nc3ccccc3nc21	51.8
O=[N+]([O-])c1ccc(NC2CCN(Cc3ccccc3)CC2)c2ccncc12	74.2
Cc1cc(/C=C2/C(=O)NC(=O)N(Cc3ccco3)C2=O)c(C)n1-c1ccccc1	-52.9*	Rh110 interf act=-4.2;Apaf-1 act conf2=13.9
CC(C)CCNC(=O)c1c(N)n(CC2CCCO2)c2nc3ccccc3nc12 (configuration not stated)	91.3
COCCCn1c(N)c(C(=O)Nc2sc3c(c2C(=O)OC)CCCC3)c2nc3ccccc3nc21	90.2
CCCCn1c(NS(=O)(=O)c2ccc(C)cc2)c(C(=O)OCC)c2nc3ccccc3nc21	90.3
